Calls of active or inactive are those of the source. The rule behind the calls is not given here.
What was measured:
[1] = target: D(1A) dopamine receptor (Homo sapiens) (UniProt P21728); test: Binding affinity to dopamine D1 receptor (unknown origin) at 1 mM by radioligand displacement assay relative to control
[2] = target: T1, D(4) dopamine receptor (Homo sapiens) (UniProt P21917); test: Binding affinity to dopamine D4 receptor (unknown origin) at 0.1 mM by radioligand displacement assay relative to control
T1 sequence (whole entry): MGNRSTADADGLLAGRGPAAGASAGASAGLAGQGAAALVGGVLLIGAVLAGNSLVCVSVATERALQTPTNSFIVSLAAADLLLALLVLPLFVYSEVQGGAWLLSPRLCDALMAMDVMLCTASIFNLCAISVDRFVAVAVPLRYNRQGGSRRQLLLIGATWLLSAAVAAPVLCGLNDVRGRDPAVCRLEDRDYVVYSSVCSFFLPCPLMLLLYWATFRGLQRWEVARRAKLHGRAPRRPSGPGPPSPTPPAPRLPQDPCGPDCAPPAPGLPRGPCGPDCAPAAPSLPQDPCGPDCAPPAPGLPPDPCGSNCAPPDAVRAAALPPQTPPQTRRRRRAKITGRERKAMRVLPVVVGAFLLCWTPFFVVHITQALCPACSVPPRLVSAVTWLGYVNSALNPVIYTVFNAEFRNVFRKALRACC

[3] = system: Mus musculus; test: Toxicity in mouse assessed as induction of lethargy at 10 mg/kg relative to control; type: organism-based; settings: in vivo
[4] = system: NCI-H1650; test: Cell cycle arrest in human NCI-H1650 cells assessed as accumulation at sub-G1 phase at 1 to 40 uM by propidium iodide staining-based flow cytometric analysis; type: functional
[5] = target: D(3) dopamine receptor (Homo sapiens) (UniProt P35462); test: Binding affinity to dopamine D3 receptor (unknown origin) at 1 mM by radioligand displacement assay relative to control
D(3) dopamine receptor (Homo sapiens), sequence (P35462 whole entry): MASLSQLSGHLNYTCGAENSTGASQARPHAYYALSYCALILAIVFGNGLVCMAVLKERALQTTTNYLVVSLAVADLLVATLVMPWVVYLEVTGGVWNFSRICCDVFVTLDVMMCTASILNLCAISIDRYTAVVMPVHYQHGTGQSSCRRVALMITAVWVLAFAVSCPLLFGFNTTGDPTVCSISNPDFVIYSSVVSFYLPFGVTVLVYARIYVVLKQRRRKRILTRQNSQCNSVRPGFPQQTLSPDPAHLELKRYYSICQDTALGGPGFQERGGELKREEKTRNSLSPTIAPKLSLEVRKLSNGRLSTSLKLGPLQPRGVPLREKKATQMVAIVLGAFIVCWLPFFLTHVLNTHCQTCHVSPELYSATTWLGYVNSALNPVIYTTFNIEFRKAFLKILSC

[6] = target: D(2) dopamine receptor (Homo sapiens) (UniProt P14416); test: Binding affinity to dopamine D2 receptor (unknown origin) at 1 mM by radioligand displacement assay relative to control
D(2) dopamine receptor (Homo sapiens), sequence (P14416 whole entry): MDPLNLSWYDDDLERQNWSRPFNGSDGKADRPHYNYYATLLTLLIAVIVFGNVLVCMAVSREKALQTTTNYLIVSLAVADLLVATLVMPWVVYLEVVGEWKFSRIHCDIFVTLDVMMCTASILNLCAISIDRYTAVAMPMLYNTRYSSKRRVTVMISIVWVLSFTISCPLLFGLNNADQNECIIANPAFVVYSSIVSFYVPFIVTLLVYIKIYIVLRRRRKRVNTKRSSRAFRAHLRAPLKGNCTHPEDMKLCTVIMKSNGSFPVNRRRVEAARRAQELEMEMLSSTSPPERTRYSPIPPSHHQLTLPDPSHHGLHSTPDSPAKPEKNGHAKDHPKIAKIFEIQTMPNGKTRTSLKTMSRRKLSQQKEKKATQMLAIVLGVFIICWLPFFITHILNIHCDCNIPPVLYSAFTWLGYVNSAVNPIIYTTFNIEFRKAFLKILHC

[7] = target: D(2) dopamine receptor (Homo sapiens) (UniProt P14416); test: Binding affinity to dopamine D2 receptor (unknown origin) at 0.1 mM by radioligand displacement assay relative to control
[8] = system: NCI-H1650; test: Cytotoxicity against human NCI-H1650 cells assessed as growth inhibition after 48 hrs by MTT assay; type: functional; settings: NCI-H1650, 48 h
Method in brief: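 H1650 cells were exposed to drug for 48 h at five concentrations bracketing 1–40 μM in 10 μM steps, with MTT read-out. GI50 is given only where the data form a sigmoidal dose response.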

[9] = target: D(1B) dopamine receptor (Homo sapiens) (UniProt P21918); test: Binding affinity to dopamine D5 receptor (unknown origin) at 0.1 mM by radioligand displacement assay relative to control
D(1B) dopamine receptor (Homo sapiens), sequence (P21918 whole entry): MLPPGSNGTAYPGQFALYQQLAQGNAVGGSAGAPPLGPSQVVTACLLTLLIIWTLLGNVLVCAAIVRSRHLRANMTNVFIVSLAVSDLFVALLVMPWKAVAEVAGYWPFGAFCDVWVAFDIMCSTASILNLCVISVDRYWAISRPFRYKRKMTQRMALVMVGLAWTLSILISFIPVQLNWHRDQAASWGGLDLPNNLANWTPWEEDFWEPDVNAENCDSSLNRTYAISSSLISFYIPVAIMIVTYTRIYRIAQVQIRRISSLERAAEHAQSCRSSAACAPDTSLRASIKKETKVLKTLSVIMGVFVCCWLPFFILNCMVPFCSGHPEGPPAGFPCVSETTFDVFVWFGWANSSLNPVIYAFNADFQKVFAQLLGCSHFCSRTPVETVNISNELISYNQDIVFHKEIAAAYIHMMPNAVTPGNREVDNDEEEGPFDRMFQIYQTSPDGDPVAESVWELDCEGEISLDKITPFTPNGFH

[10] = target: D(3) dopamine receptor (Homo sapiens) (UniProt P35462); test: Binding affinity to dopamine D3 receptor (unknown origin) at 0.1 mM by radioligand displacement assay relative to control
[11] = target: D(1A) dopamine receptor (Homo sapiens) (UniProt P21728); test: Binding affinity to dopamine D1 receptor (unknown origin) at 0.1 mM by radioligand displacement assay relative to control
[12] = target: RAC-alpha serine/threonine-protein kinase (Homo sapiens) (UniProt P31749); test: Inhibition of AKT phosphorylation in human NCI-H1650 cells at 20 to 40 uM after 12 hrs by Western blot analysis; type: cell-based
RAC-alpha serine/threonine-protein kinase (Homo sapiens), sequence (P31749 whole entry): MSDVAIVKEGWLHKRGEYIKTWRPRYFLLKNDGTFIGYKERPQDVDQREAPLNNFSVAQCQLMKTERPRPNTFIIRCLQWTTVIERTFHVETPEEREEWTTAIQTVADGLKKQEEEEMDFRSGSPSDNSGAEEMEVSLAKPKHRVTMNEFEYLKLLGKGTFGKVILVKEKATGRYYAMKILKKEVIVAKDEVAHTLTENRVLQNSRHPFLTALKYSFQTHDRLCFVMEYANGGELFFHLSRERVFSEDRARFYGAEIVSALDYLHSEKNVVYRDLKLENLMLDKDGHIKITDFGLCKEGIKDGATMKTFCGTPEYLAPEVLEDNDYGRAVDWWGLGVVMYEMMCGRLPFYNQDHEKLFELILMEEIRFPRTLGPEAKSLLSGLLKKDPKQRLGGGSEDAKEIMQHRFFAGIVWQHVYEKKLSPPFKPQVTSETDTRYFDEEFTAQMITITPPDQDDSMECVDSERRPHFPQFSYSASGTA

[13] = target: D(1B) dopamine receptor (Homo sapiens) (UniProt P21918); test: Binding affinity to dopamine D5 receptor (unknown origin) at 1 mM by radioligand displacement assay relative to control
[14] = target: T1, D(4) dopamine receptor (Homo sapiens); test: Binding affinity to dopamine D4 receptor (unknown origin) at 1 mM by radioligand displacement assay relative to control
[15] = system: NCI-H1650; test: Inhibition of ERK phosphorylation in human NCI-H1650 cells at 20 to 40 uM after 12 hrs by Western blot analysis; type: cell-based
[16] = Bioavailability in mouse at 10 mg/kg, ip; type: ADME, organism-based; settings: in vivo
[17] = Clearance in mouse at 1 mg/kg, iv; type: ADME, organism-based; settings: in vivo
[18] = Initial drug concentration in mouse at 1 mg/kg, iv; type: ADME, organism-based; settings: in vivo
[19] = Cmax in mouse at 10 mg/kg, ip; type: ADME, organism-based; set-up: dose 10 mg/kg, route intraperitoneal; settings: in vivo
[20] = AUCinfinity in mouse at 1 mg/kg, iv; type: ADME, organism-based; set-up: dose 1 mg/kg, time infinity, route intravenous; settings: in vivo
[21] = Tmax in mouse at 10 mg/kg, po; type: ADME, organism-based; settings: in vivo
[22] = system: NCI-H1650; test: Cell cycle arrest in human NCI-H1650 cells assessed as accumulation at sub-G1 phase by propidium iodide staining-based flow cytometric analysis; type: functional
[23] = Volume of distribution at steady state in mouse at 1 mg/kg, iv; type: ADME, organism-based; settings: in vivo, read-out: Vdss
[24] = Tmax in mouse at 10 mg/kg, ip; type: ADME, organism-based; settings: in vivo
[25] = Half life in mouse at 1 mg/kg, ip; type: ADME, organism-based; settings: in vivo
[26] = AUClast in mouse at 1 mg/kg, iv; type: ADME, organism-based; settings: in vivo
[27] = Cmax in mouse at 10 mg/kg, po; type: ADME, organism-based; set-up: dose 10 mg/kg, route oral; settings: in vivo
[28] = system: NCI-H1650; test: Cytotoxicity against human NCI-H1650 cells assessed as reduction of colony formation at 20 to 40 uM after 7 days by crystal violet staining; type: functional, cell-based
[29] = Half life in mouse at 10 mg/kg, po; type: ADME, organism-based; settings: in vivo
[30] = AUCinfinity in mouse at 1 mg/kg, ip; type: ADME, organism-based; set-up: time infinity, route intraperitoneal; settings: in vivo
[31] = Oral bioavailability in mouse at 10 mg/kg; type: ADME, organism-based; settings: in vivo
[32] = AUClast in mouse at 10 mg/kg, ip; type: ADME, organism-based; settings: in vivo
[33] = AUCinfinity in mouse at 10 mg/kg, po; type: ADME, organism-based; set-up: dose 10 mg/kg, time infinity, route oral; settings: in vivo
[34] = AUClast in mouse at 10 mg/kg, po; type: ADME, organism-based; settings: in vivo
[35] = Bioavailability in mouse at 25 mg/kg, ip; type: ADME, organism-based; settings: in vivo
[36] = Cmax in mouse at 25 mg/kg, ip; type: ADME, organism-based; set-up: dose 25 mg/kg, route intraperitoneal; settings: in vivo
[37] = Cmax in mouse at 25 mg/kg, po; type: ADME, organism-based; set-up: dose 25 mg/kg, route oral; settings: in vivo
[38] = AUClast in mouse at 25 mg/kg, po; type: ADME, organism-based; settings: in vivo
[39] = Tmax in mouse at 100 mg/kg, po; type: ADME, organism-based; settings: in vivo
[40] = Tmax in mouse at 25 mg/kg, ip; type: ADME, organism-based; settings: in vivo
[41] = AUClast in mouse at 100 mg/kg, ip administered through DMA/solutol/water; type: ADME, organism-based; settings: in vivo
[42] = AUCinfinity in mouse at 25 mg/kg, ip; type: ADME, organism-based; set-up: dose 25 mg/kg, time infinity, route intraperitoneal; settings: in vivo
[43] = Tmax in mouse at 100 mg/kg, ip administered through DMA/solutol/water; type: ADME, organism-based; settings: in vivo
[44] = Tmax in mouse at 25 mg/kg, po; type: ADME, organism-based; settings: in vivo
[45] = AUCinfinity in mouse at 100 mg/kg, ip administered through DMA/solutol/water; type: ADME, organism-based; set-up: dose 100 mg/kg, route intraperitoneal, time infinity; settings: in vivo
[46] = Bioavailability in mouse at 100 mg/kg, ip administered through DMA/solutol/water; type: ADME, organism-based; settings: in vivo
[47] = Oral bioavailability in mouse at 25 mg/kg; type: ADME, organism-based; settings: in vivo
[48] = AUCinfinity in mouse at 25 mg/kg, po; type: ADME, organism-based; set-up: dose 25 mg/kg, route oral, time infinity; settings: in vivo
[49] = AUClast in mouse at 100 mg/kg, po; type: ADME, organism-based; settings: in vivo
[50] = AUClast in mouse at 25 mg/kg, ip; type: ADME, organism-based; settings: in vivo
[51] = Oral bioavailability in mouse at 100 mg/kg; type: ADME, organism-based; settings: in vivo
[52] = Cmax in mouse at 100 mg/kg, po; type: ADME, organism-based; set-up: dose 100 mg/kg, route oral; settings: in vivo
[53] = Half life in mouse at 1 mg/kg, iv; type: ADME, organism-based; settings: in vivo
[54] = Cmax in mouse at 100 mg/kg, ip administered through DMA/solutol/water; type: ADME, organism-based; set-up: dose 100 mg/kg, route intraperitoneal; settings: in vivo

D(1A) dopamine receptor (Homo sapiens), sequence (P21728 whole entry): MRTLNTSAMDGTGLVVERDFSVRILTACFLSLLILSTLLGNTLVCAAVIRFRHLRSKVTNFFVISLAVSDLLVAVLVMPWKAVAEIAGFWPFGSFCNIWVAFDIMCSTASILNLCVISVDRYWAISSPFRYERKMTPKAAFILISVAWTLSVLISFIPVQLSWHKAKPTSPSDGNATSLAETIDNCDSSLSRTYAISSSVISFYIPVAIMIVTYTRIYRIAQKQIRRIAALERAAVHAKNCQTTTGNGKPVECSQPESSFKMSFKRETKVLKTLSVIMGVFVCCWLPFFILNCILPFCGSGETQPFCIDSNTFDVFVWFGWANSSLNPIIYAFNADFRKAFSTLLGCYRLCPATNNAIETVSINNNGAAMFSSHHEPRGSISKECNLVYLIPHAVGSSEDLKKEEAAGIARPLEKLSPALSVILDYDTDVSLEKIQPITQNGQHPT

CN1CCN(CCCN2c3ccccc3Sc3ccc(C(F)(F)F)cc32)CC1 [TRIFLUOPERAZINE]
inhibition [1]: > 95% | inhibition [2]: 73% | Activity [3]: Toxic | Activity [4]: Active | inhibition [5]: > 95% | inhibition [6]: > 95% | inhibition [7]: > 95% | GI50 [8]: 12.2 µM | inhibition [9]: 81% | inhibition [10]: > 95% | inhibition [11]: > 95% | inhibition [12]: Active | inhibition [13]: > 95% | inhibition [14]: > 95% | inhibition [15]: Active

COC(=O)NCCCN1c2ccccc2CCc2ccc(Cl)cc21
inhibition [2]: < 5% | inhibition [7]: < 5% | GI50 [8]: > 40 µM | inhibition [9]: < 10% | inhibition [10]: < 5% | inhibition [11]: < 5%

COC(=O)NCCCN1c2ccccc2Sc2ccc(Cl)cc21
inhibition [1]: 14% | bioavailability [16]: 46.6% | inhibition [2]: < 5% | clearance [17]: 52.5 mL/min/kg | C0 [18]: 1200 ng/mL | Cmax [19]: 859 ng/mL | AUC(0-inf) [20]: 317 ng·h/mL | Activity [3]: Non-toxic | Tmax [21]: 0.5 h | inhibition [5]: 22% | Activity [22]: Dose-dependent effect | Vd [23]: 1.76 L/kg | Tmax [24]: 0.25 h | half-life [25]: 2.87 h | inhibition [6]: 21% | AUC(0-t) [26]: 310 ng·h/mL | Cmax [27]: 349 ng/mL | inhibition [7]: < 5% | Activity [28]: Active | GI50 [8]: > 40 µM | inhibition [9]: < 10% | half-life [29]: 1.19 h | AUC(0-inf) [30]: 1450 ng·h/mL | inhibition [10]: < 5% | inhibition [11]: < 5% | bioavailability [31]: 15.8% | AUC(0-t) [32]: 1450 ng·h/mL | AUC(0-inf) [33]: 498 ng·h/mL | AUC(0-t) [34]: 489 ng·h/mL

O=S(=O)(NC[C@H](O)CN1c2ccccc2CCc2ccccc21)c1ccc(OC(F)(F)F)cc1
clearance [17]: 44 mL/min/kg | AUC(0-inf) [20]: 376 ng·h/mL | bioavailability [35]: 62% | Cmax [36]: 2240 ng/mL | Cmax [37]: 1310 ng/mL | AUC(0-t) [38]: 3300 ng·h/mL | Vd [23]: 1.61 L/kg | Tmax [39]: 2 h | AUC(0-t) [26]: 370 ng·h/mL | Tmax [40]: 1 h | AUC(0-t) [41]: 34700 ng·h/mL | GI50 [8]: 15 µM | AUC(0-inf) [42]: 5790 ng·h/mL | Tmax [43]: 1 h | Tmax [44]: 1 h | AUC(0-inf) [45]: 34700 ng·h/mL | bioavailability [46]: 94% | bioavailability [47]: 36% | AUC(0-inf) [48]: 3460 ng·h/mL | AUC(0-t) [49]: 18500 ng·h/mL | AUC(0-t) [50]: 5700 ng·h/mL | bioavailability [51]: 50% | Cmax [52]: 4880 ng/mL | half-life [53]: 0.81 h | Cmax [54]: 6490 ng/mL
